Measurements from ChEMBL document CHEMBL3763043, “Synthesis and biological evaluation of new fluorinated and chlorinated indenoisoquinoline topoisomerase I poisons” (Bioorg Med Chem, 2016).

Columns and labels:
[1] = Cytotoxicity against human SF539 cells by MTT assay; format: functional; details: SF-539
How it was run: (§1)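 NCI-60 screen: a single-dose 10 μM pre-test, then a five-concentration assay for promoted compounds. GI₅₀ is the concentration giving 50% growth inhibition versus control, taken from concentration-response curves. GI₅₀ values below the lowest concentration were recorded as 10 nM, and values above the range at the top concentration.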

MCF7 = assay: Cytotoxicity against human MCF7 cells by MTT assay; format: functional; how it was run: as §1
[2] = Cytotoxicity against human HCT116 cells by MTT assay; format: functional; details: HCT-116; how it was run: as §1
[3] = Cytotoxicity against human DU145 cells by MTT assay; format: functional; details: DU-145; how it was run: as §1
[4] = Cytotoxicity against human OVCAR3 cells by MTT assay; format: functional; details: OVCAR-3; how it was run: as §1
[5] = biological target: T1, DNA topoisomerase 1 (Homo sapiens) (UniProt P11387); assay: Activity at recombinant Top1 (unknown origin) using 3'-[32P]-labeled double-stranded DNA (117 bp) as substrate assessed as induction of DNA cleavage at 0.1 to 100 uM incubated for 20 mins by electrophoretic assay relative to 1 uM camptothecin
T1 sequence (whole entry): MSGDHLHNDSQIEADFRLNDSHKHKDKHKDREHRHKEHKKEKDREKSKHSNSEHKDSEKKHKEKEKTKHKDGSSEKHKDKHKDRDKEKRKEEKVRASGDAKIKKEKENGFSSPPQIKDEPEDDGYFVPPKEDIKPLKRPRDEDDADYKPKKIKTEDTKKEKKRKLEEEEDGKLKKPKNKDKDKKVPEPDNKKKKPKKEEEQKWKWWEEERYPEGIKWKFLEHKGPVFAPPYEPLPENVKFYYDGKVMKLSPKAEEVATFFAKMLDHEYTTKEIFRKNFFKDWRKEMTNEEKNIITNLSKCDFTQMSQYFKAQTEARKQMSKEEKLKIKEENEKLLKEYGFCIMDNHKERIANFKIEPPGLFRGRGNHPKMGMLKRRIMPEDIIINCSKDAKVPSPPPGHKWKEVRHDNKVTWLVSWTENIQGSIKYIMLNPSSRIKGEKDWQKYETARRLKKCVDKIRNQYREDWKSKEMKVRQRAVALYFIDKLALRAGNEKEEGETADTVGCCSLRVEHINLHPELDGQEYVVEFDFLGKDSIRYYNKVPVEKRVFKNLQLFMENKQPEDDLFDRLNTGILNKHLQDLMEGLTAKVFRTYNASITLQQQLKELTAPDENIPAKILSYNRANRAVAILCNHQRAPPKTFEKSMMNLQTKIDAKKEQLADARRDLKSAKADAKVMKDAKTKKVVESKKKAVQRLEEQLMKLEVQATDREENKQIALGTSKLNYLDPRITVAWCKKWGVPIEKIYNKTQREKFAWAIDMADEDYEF

[6] = Cytotoxicity against human HOP62 cells by MTT assay; format: functional; details: HOP-62; how it was run: as §1
SN12C = assay: Cytotoxicity against human SN12C cells by MTT assay; format: functional; how it was run: as §1
[7] = Cytotoxicity against human UACC62 cells by MTT assay; format: functional; details: UACC-62; how it was run: as §1
[8] = biological target: T2, Tyrosyl-DNA phosphodiesterase 2 (Homo sapiens, UniProt O95551); assay: Inhibition of recombinant human TDP2 using alpha32P-cordycepin-[…]-labeled 19-mer single-stranded oligonucleotide DNA containing 5'-phosphotyrosine (Y19) for 15 mins by PAGE assay
T2 sequence (O95551 whole entry): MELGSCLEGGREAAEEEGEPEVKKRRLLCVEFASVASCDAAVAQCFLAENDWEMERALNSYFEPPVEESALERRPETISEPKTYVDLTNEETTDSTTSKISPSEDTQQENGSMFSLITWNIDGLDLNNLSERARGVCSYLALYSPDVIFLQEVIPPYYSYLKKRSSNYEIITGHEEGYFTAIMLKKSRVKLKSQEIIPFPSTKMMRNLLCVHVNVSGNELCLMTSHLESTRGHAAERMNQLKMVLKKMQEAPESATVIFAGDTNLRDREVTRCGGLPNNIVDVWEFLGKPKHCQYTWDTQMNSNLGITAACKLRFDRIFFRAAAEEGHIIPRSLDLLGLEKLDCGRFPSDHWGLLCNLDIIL

[9] = biological target: Tyrosyl-DNA phosphodiesterase 1 (Homo sapiens, UniProt Q9NUW8); assay: Inhibition of recombinant TDP1 (unknown origin) using 5'-[32P]-labeled single-stranded DNA oligonucleotide containing 3'-phosphotyrosine (N14Y) as substrate for 15 mins by PAGE assay
Tyrosyl-DNA phosphodiesterase 1, sequence (Q9NUW8 whole entry): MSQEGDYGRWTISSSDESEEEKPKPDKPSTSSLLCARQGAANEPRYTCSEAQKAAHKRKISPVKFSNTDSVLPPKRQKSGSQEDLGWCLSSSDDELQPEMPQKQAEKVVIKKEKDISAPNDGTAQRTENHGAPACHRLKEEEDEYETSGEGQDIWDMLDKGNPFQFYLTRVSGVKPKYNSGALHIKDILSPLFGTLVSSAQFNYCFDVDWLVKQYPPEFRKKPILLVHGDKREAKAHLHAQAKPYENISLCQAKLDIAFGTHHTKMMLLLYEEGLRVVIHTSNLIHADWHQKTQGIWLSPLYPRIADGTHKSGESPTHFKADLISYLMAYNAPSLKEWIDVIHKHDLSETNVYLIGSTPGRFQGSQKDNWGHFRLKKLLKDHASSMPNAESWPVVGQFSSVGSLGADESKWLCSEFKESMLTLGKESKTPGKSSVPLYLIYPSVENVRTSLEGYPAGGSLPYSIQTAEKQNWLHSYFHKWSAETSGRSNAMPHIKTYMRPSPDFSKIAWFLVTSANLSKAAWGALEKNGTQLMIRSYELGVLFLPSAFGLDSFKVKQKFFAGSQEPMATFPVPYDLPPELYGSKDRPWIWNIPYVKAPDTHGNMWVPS

| Activity [5] [%] | IC50 [8] [nM] | IC50 [9] [nM] | SMILES | GI50 [1] [nM] | GI50 (MCF7) [nM] | GI50 [2] [nM] | GI50 [3] [nM] | GI50 [4] [nM] | GI50 [6] [nM] | GI50 (SN12C) [nM] | GI50 [7] [nM] |
| --- | --- | --- | --- | --- | --- | --- | --- | --- | --- | --- | --- |
| 50 |  |  | O=C1c2cc3c(cc2-c2c1c1ccc(Cl)cc1c(=O)n2C[C@H](O)CO)OCO3 | 25 | < 10 | 20 | 32 | 62 | 22 | 27 | 12 |
| 100 |  |  | O=C1c2cc3c(cc2-c2c1c1ccc(F)cc1c(=O)n2C[C@H](O)CO)OCO3 | 51 | 32 | 79 | 102 | 182 | 49 | 76 | 45 |
| 20 |  |  | O=C1c2cc3c(cc2-c2c1c1ccc(Cl)cc1c(=O)n2CCCN1CCOCC1)OCO3 |  |  |  |  |  |  |  |  |
| 50 |  |  | O=C1c2cc3c(cc2-c2c1c1ccc(Cl)cc1c(=O)n2CCCn1ccnc1)OCO3 | < 10 | < 10 | < 10 | < 10 | 40 | < 10 | < 10 | < 10 |
| 75 |  |  | O=C1c2cc3c(cc2-c2c1c1ccc(F)cc1c(=O)n2CCCn1ccnc1)OCO3 | < 10 | < 10 | < 10 | < 10 | 19 | < 10 | < 10 | < 10 |
| 75 | 8900 | 6300 | O=C1c2cc3c(cc2-c2c1c1ccc(Cl)cc1c(=O)n2CCCNCCO)OCO3 | 240 | 18 | 105 | 59 | 1320 | 71 | 1070 | 43 |
| 50 |  |  | O=C1c2cc3c(cc2-c2c1c1cc(Cl)c(Cl)cc1c(=O)n2C[C@H](O)CO)OCO3 | < 10 | < 10 | < 10 | < 10 | 16 | < 10 | < 10 | < 10 |
| 50 | 6300 | 6200 | O=C1c2cc3c(cc2-c2c1c1ccc(F)cc1c(=O)n2CCCNCCO)OCO3 | 41 | < 10 | 19 | 33 | 76 | 36 | 107 | 28 |
| 20 |  |  | O=C1c2cc3c(cc2-c2c1c1cc(Cl)c(Cl)cc1c(=O)n2CCCn1ccnc1)OCO3 | < 10 | < 10 | < 10 | < 10 | 43 | < 10 | < 10 | < 10 |
| 50 |  |  | O=C1c2cc3c(cc2-c2c1c1ccc(F)cc1c(=O)n2C[C@H](O)[C@@H](O)[C@H](O)CO)OCO3 | 29 | 12 | 35 | 51 | 100 | 32 | 79 | 25 |
| 20 |  |  | O=C1c2cc3c(cc2-c2c1c1ccc(Cl)cc1c(=O)n2C[C@H](O)[C@H](O)[C@H](O)CO)OCO3 |  |  |  |  |  |  |  |  |
| 20 |  |  | O=C1c2cc3c(cc2-c2c1c1cc(F)c(F)cc1c(=O)n2CCCn1ccnc1)OCO3 | < 10 | < 10 | < 10 | < 10 | 115 | < 10 | < 10 | < 10 |
| 50 |  |  | O=C1c2cc3c(cc2-c2c1c1cc(F)c(F)cc1c(=O)n2C[C@H](O)CO)OCO3 | 29 | < 10 | 37 | 41 | 224 | 22 | 33 | 15 |
| 20 |  |  | O=C1c2cc3c(cc2-c2c1c1ccc(F)cc1c(=O)n2CCCN1CCOCC1)OCO3 |  |  |  |  |  |  |  |  |

| SMILES | Activity [5] [%] | IC50 [8] [nM] | IC50 [9] [nM] | GI50 [1] [nM] | GI50 (MCF7) [nM] | GI50 [2] [nM] | GI50 [3] [nM] | GI50 [4] [nM] | GI50 [6] [nM] | GI50 (SN12C) [nM] | GI50 [7] [nM] |
| --- | --- | --- | --- | --- | --- | --- | --- | --- | --- | --- | --- |
| COc1cc2c3c(n(CCCNCCO)c(=O)c2cc1OC)-c1cc2c(cc1C3=O)OCO2 [LMP-744] | 100 |  |  | 90 |  | 150 |  | 1500 | 10 | 10 |  |
